Reference: ChEMBL document CHEMBL1129660, “Studies on 6-aminoquinolones: synthesis and antibacterial evaluation of 6-amino-8-methylquinolones” (J Med Chem, 1996)
Converted amounts (≈) assume the structure as drawn.

Experiments:
Type in all cases: functional
[1] = Geometric mean of antibacterial activity (Gram -ve bacteria) of the compound
Method in brief: (§1)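 Geometric means calculated from agar-dilution MICs (µg/mL), taken separately across the five Gram-positive and the eight Gram-negative panel strains.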

Escherichia coli [2] = assay: Antibacterial activity tested against Escherichia coli ATCC 8739
Method in brief: (§2)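 MICs (µg/mL) determined by conventional agar dilution against a panel of eight Gram-negative and five Gram-positive reference strains.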

Pseudomonas aeruginosa = assay: Antibacterial activity tested against P. ae (Pseudomonas aeruginosa) ATCC 9027; method in brief: as §2
[3] = system: Staphylococcus epidermidis; assay: Antibacterial activity tested against Staphylococcus epidermidis HCF Berset C; method in brief: as §2
Klebsiella pneumoniae = assay: Antibacterial activity tested against Klebsiella pneumoniae (Klebsiella pneumoniae) ATCC 10031; method in brief: as §2
Staphylococcus aureus [4] = assay: Antibacterial activity against Staphylococcus aureus MPR 5; method in brief: as §2
Enterococcus faecalis = assay: Antibacterial activity tested against Streptococcus faecalis LEP Br; method in brief: as §2
Staphylococcus aureus [5] = assay: Antibacterial activity against Staphylococcus aureus ATCC 6538; method in brief: as §2
[6] = system: Staphylococcus epidermidis; assay: Antibacterial activity tested against Staphylococcus epidermidis CPHL A2; method in brief: as §2
Bacteria = assay: Geometric mean of antibacterial activity (Gram +ve bacteria) of the compound; method in brief: as §1
Shigella = assay: Antibacterial activity tested against Shigella enteritidis; method in brief: as §2
Enterobacter cloacae = assay: Antibacterial activity tested against Enterobacter cloacae OMNFI 174
Proteus vulgaris = assay: Antibacterial activity tested against Proteus vulgaris CNUR 5; method in brief: as §2
Providencia stuartii = assay: Antibacterial activity tested against Providencia stuartii CNUR 5; method in brief: as §2
Escherichia coli [7] = assay: Antibacterial activity tested against Escherichia coli ISF 432; method in brief: as §2

MIC (Escherichia coli [2]) [µg/mL] | MIC [3] [µg/mL] | MIC (Klebsiella pneumoniae) [µg/mL] | MIC (Staphylococcus aureus [4]) [µg/mL] | MIC (Enterococcus faecalis) [µg/mL] | MIC (Staphylococcus aureus [5]) [µg/mL] | MIC [6] [µg/mL] | MIC (Shigella) [µg/mL] | MIC (Enterobacter cloacae) [µg/mL] | MIC (Proteus vulgaris) [µg/mL] | MIC (Providencia stuartii) [µg/mL] | MIC (Escherichia coli [7]) [µg/mL] | Structure (SMILES) | Geometric mean [1] | MIC (Pseudomonas aeruginosa) [µg/mL] | Geometric mean (Bacteria)
0.016 (≈ 0.0431 µM) | 0.25 (≈ 0.673 µM) | 0.016 (≈ 0.0431 µM) | 0.125 (≈ 0.337 µM) | 2 (≈ 5.38 µM) | 0.125 (≈ 0.337 µM) | 0.25 (≈ 0.673 µM) | 1 (≈ 2.69 µM) | 2 (≈ 5.38 µM) | 64 (≈ 172 µM) | 4 (≈ 10.8 µM) | 0.016 (≈ 0.0431 µM) | Cc1c(N2CCCC(CO)C2)c(N)cc2c(=O)c(C(=O)O)cn(C3CC3)c12 (stereo not given) | 0.504 | 2 (≈ 5.38 µM) | 0.287
0.03 (≈ 0.0844 µM) | 0.25 (≈ 0.703 µM) | 0.03 (≈ 0.0844 µM) | 0.06 (≈ 0.169 µM) | 2 (≈ 5.63 µM) | 0.03 (≈ 0.0844 µM) | 0.125 (≈ 0.352 µM) | 1 (≈ 2.81 µM) | 1 (≈ 2.81 µM) | 32 (≈ 90 µM) | 0.25 (≈ 0.703 µM) | 0.03 (≈ 0.0844 µM) | Cc1c(N2CCCC(C)C2)c(N)cc2c(=O)c(C(=O)O)cn(C3CC3)c12 (stereo not given) | 0.414 | 4 (≈ 11.3 µM) | 0.162
0.125 (≈ 0.338 µM) | 0.06 (≈ 0.162 µM) | 0.06 (≈ 0.162 µM) | 0.03 (≈ 0.0812 µM) | 1 (≈ 2.71 µM) | 0.03 (≈ 0.0812 µM) | 0.06 (≈ 0.162 µM) | 2 (≈ 5.41 µM) | 2 (≈ 5.41 µM) | 16 (≈ 43.3 µM) | 0.5 (≈ 1.35 µM) | 0.03 (≈ 0.0812 µM) | Cc1c(N2CC(C)CC(C)C2)c(N)cc2c(=O)c(C(=O)O)cn(C3CC3)c12 (stereo not given) | 0.641 | 4 (≈ 10.8 µM) | 0.079

The remaining lines, values behind:

Structure (SMILES) | MIC (Escherichia coli [2]) [µg/mL] | MIC [3] [µg/mL] | MIC (Klebsiella pneumoniae) [µg/mL] | MIC (Staphylococcus aureus [4]) [µg/mL] | MIC (Enterococcus faecalis) [µg/mL] | MIC (Staphylococcus aureus [5]) [µg/mL] | MIC [6] [µg/mL] | MIC (Shigella) [µg/mL] | MIC (Enterobacter cloacae) [µg/mL] | MIC (Proteus vulgaris) [µg/mL] | MIC (Providencia stuartii) [µg/mL] | MIC (Escherichia coli [7]) [µg/mL] | Geometric mean [1] | MIC (Pseudomonas aeruginosa) [µg/mL] | Geometric mean (Bacteria)
Cc1c(N2CCC(C)CC2)c([N+](=O)[O-])cc2c(=O)c(C(=O)O)cn(C3CC3)c12 | 32 (≈ 83 µM) | 4 (≈ 10.4 µM) | 64 (≈ 166 µM) | 2 (≈ 5.19 µM) | 32 (≈ 83 µM) | 32 (≈ 83 µM) | 4 (≈ 10.4 µM) | 64 (≈ 166 µM) | 64 (≈ 166 µM) | 64 (≈ 166 µM) | 64 (≈ 166 µM) | 2 (≈ 5.19 µM) | 38.054 | 64 (≈ 166 µM) | 8
Nc1cc2c(=O)c(C(=O)O)cn(C3CC3)c2cc1N1CCc2ccccc2C1 | 128 (≈ 341 µM) | 16 (≈ 42.6 µM) | 128 (≈ 341 µM) | 4 (≈ 10.7 µM) | 128 (≈ 341 µM) | 128 (≈ 341 µM) | 16 (≈ 42.6 µM) | 128 (≈ 341 µM) | 128 (≈ 341 µM) | 128 (≈ 341 µM) | 128 (≈ 341 µM) | 32 (≈ 85.2 µM) | 107.635 | 128 (≈ 341 µM) | 27.857
Cc1c(N2CCCCC2)c(F)cc2c(=O)c(C(=O)O)cn(C3CC3)c12 | 0.125 (≈ 0.363 µM) | 0.03 (≈ 0.0871 µM) | 0.125 (≈ 0.363 µM) | 0.03 (≈ 0.0871 µM) | 0.25 (≈ 0.726 µM) | 0.03 (≈ 0.0871 µM) | 0.03 (≈ 0.0871 µM) | 0.5 (≈ 1.45 µM) | 16 (≈ 46.5 µM) | 2 (≈ 5.81 µM) | 2 (≈ 5.81 µM) | 0.03 (≈ 0.0871 µM) | 0.591 | 1 (≈ 2.9 µM) | 0.046
Cc1c(N2CCNCC2)c(N)cc2c(=O)c(C(=O)O)cn(C3CC3)c12 | 0.03 (≈ 0.0876 µM) | 8 (≈ 23.4 µM) | 0.03 (≈ 0.0876 µM) | 4 (≈ 11.7 µM) | 16 (≈ 46.7 µM) | 2 (≈ 5.84 µM) | 4 (≈ 11.7 µM) | 0.03 (≈ 0.0876 µM) | 0.06 (≈ 0.175 µM) | 4 (≈ 11.7 µM) | 2 (≈ 5.84 µM) | 0.03 (≈ 0.0876 µM) | 0.158 | 1 (≈ 2.92 µM) | 5.28
Cc1c(N2CCc3ccccc3C2)c([N+](=O)[O-])cc2c(=O)c(C(=O)O)cn(C3CC3)c12 | 64 (≈ 153 µM) | 2 (≈ 4.77 µM) | 64 (≈ 153 µM) | 0.25 (≈ 0.596 µM) | 4 (≈ 9.54 µM) | 64 (≈ 153 µM) | 4 (≈ 9.54 µM) | 64 (≈ 153 µM) | 64 (≈ 153 µM) | 64 (≈ 153 µM) | 64 (≈ 153 µM) | 4 (≈ 9.54 µM) | 45.25 | 64 (≈ 153 µM) | 3.482
